In ChEMBL document CHEMBL1125849, “Synthesis of the 2-amino-4-phosphonobutanoic acid analogues (E)- and (Z)-2-amino-2,3-methano-4-phosphonobutanoic acid and their evaluation as inhibitors of hippocampal excitatory neurotransmission” (J Med Chem, 1991):

Columns and labels:
Assay type in all cases: functional
[1] = organism: Rattus norvegicus; assay: Inhibitory activity against Hippocampal Excitatory Neurotransmission using lateral perforant path (LPP)in rat hippocamapl slice Tested as racemic mixtures
Procedure, shortened: (§1)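 Rat transverse hippocampal slices (450 μm) from urethane-anesthetized animals, held in oxygenated bicarbonate medium, pH 7.4. Recording in a microperfusion chamber at 34 °C. Field potentials in the dentate molecular layer: outer third for LPP, middle third for MPP. Placement checked with L-AP4. Drug started at threshold and doubled every 4 min. IC50 taken from fractional response versus log concentration, as a weighted mean.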

[2] = Ratio is IC50 vales of medial perforant path (MPP) to that of lateral perforant path (LPP)
Procedure, shortened: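 Ratio of MPP to LPP IC50 values from rat hippocampal slice field-potential recordings. Dentate molecular layer recorded, middle third (MPP) and outer third (LPP), at 34 °C. Concentration doubled every 4 min. Each IC50 is a weighted mean taken from fractional-response versus log-concentration curves.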

[3] = organism: Rattus norvegicus; assay: Inhibitory activity against Hippocampal Excitatory Neurotransmission using medial perforant path (MPP) in rat hippocamapl slice Tested as racemic mixtures; procedure, shortened: as §1
[4] = Rattus norvegicus, Perforant path

N[C@]1(C(=O)O)CC[C@H](P(=O)(O)O)C1
IC50 [1, 4]: 130 µM
Ratio [2]: 31
IC50 [3, 4]: 1850 µM

N[C@]1(C(=O)O)CC[C@@H](P(=O)(O)O)C1
IC50 [1, 4]: 960 µM
Ratio [2]: 2.5
IC50 [3, 4]: 2400 µM

N[C@@H](CCP(=O)(O)O)C(=O)O
Ratio [2]: 18

NC1(C(=O)O)CC1CP(=O)(O)O (stereo in doubt; 5)
IC50 [1]: 18 µM
Ratio [2]: 88
IC50 [3]: 1580 µM

NC1(C(=O)O)CC1CP(=O)(O)O (stereo in doubt; 6)
IC50 [1, 4]: 17 µM
Ratio [2]: 4.8
IC50 [3]: 81 µM
